Experimental data reported in publication PMC3428230 (ChemMedChem, 2011).
Like-named read-outs stand apart in the source and are kept apart here. Blank lines part the entries; values can stand above or below the compound they belong to.

Assays:
[1] = target: human GSK-3β (Homo sapiens, UniProt P49841); test: In vitro GSK-3β inhibition: phosphorylation of primed substrate; format: biochemical
[2] = system: 15 kinases; test: Selectivity studies against 15 kinases; format: biochemical; details: 15 kinases (Supporting Information)
[3] = system: C57BL/6J male mice; test: Amphetamine–chlordiazepoxide locomotor hyperactivity procedure; format: in vivo
[4] = system: C57BL/6J male mice; test: Prepulse inhibition of the acoustic startle response; format: in vivo; details: 30 min pretreatment
Method in brief: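 Male C57BL/6J mice given test compound (10 or 25 mgkg−1) or vehicle i.p. in 10% DMSO, 30 min before testing. 5 min habituation to 70 dB background noise, then six startle-alone trials. Ten blocks of randomized null, 120 dB startle, prepulse (4/8/12 dB above background)+startle, and prepulse-alone trials. PPI = [1−(prepulse+startle)/startle amplitude]×100%. n=8–14 per group; repeated-measures ANOVA.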

[5] = system: ClockΔ19 mutant mice; test: Locomotor activity in CLOCK mutant mice; format: in vivo; details: 12.5 mgkg^−1 i.p. once a day for five days, 2 h recording
[6] = target: T1, CYP1A2 (Homo sapiens, UniProt P05177); test: Cytochrome P450 inhibition; format: in vitro ADME; details: up to 10 μM of 3a
T1 sequence (P05177 1-516): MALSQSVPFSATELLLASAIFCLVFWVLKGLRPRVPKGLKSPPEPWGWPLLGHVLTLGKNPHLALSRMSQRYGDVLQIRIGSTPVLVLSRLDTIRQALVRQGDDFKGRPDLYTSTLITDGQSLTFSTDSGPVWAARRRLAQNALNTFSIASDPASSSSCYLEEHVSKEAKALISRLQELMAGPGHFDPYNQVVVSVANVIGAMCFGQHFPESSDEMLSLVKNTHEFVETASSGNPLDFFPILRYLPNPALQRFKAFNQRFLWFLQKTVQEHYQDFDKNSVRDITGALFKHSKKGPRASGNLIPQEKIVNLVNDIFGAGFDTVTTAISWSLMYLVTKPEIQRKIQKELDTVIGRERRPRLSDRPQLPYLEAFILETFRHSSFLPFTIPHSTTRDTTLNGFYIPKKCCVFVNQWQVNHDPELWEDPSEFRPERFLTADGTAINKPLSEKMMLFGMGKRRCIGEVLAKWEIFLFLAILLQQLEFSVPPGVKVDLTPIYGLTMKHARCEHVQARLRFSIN

[7] = target: T2, CYP2B6 (Homo sapiens, UniProt P20813); test: Cytochrome P450 inhibition; format: in vitro ADME; details: up to 10 μM of 3a
T2 sequence (P20813 1-491): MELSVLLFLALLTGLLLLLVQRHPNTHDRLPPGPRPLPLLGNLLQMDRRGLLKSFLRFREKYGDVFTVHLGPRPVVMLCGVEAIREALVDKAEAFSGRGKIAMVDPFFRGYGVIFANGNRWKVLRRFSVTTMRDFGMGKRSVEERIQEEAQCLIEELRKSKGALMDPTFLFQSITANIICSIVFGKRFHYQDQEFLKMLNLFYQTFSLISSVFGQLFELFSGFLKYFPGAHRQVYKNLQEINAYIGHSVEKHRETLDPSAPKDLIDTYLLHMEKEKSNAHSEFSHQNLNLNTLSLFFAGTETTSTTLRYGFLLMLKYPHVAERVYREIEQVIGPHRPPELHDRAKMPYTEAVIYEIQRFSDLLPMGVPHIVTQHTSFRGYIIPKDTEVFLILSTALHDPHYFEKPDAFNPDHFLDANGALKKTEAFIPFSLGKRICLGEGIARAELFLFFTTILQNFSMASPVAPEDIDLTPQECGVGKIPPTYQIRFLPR

[8] = target: CYP2C9 (Homo sapiens, UniProt P11712); test: Cytochrome P450 inhibition; format: in vitro ADME; details: up to 10 μM of 3a
Chain of CYP2C9 (P11712 whole entry): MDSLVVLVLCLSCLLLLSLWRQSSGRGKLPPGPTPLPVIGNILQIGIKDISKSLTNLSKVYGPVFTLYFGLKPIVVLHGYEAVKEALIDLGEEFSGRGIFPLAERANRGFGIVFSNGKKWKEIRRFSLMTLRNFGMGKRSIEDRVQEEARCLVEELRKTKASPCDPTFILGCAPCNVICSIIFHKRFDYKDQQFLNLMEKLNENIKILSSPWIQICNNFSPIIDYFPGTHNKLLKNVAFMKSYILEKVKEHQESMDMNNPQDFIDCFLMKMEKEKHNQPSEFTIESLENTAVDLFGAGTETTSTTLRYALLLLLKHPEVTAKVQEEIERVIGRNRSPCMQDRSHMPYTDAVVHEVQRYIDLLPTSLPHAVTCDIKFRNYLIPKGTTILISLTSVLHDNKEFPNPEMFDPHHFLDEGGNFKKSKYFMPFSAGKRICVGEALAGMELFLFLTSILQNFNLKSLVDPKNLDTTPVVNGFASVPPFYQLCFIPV

[9] = target: CYP2C19 (Homo sapiens, UniProt P33261); test: Cytochrome P450 inhibition; format: in vitro ADME; details: up to 10 μM of 3a
Chain of CYP2C19 (P33261 whole entry): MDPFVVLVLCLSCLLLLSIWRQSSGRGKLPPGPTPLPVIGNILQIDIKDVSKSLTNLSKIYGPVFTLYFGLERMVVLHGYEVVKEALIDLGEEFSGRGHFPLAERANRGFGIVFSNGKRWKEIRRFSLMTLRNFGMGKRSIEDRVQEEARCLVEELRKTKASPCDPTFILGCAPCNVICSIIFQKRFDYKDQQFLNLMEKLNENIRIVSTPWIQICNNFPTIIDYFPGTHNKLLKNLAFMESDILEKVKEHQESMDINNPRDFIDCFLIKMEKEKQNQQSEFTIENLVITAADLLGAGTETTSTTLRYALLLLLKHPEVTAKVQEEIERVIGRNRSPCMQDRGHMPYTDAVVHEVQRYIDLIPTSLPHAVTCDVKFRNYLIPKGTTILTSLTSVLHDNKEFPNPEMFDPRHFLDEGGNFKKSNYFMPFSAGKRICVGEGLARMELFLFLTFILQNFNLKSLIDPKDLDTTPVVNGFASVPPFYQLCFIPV

[10] = target: CYP2D6 (Homo sapiens, UniProt P10635); test: Cytochrome P450 inhibition; format: in vitro ADME; details: up to 10 μM of 3a
Chain of CYP2D6 (P10635 whole entry): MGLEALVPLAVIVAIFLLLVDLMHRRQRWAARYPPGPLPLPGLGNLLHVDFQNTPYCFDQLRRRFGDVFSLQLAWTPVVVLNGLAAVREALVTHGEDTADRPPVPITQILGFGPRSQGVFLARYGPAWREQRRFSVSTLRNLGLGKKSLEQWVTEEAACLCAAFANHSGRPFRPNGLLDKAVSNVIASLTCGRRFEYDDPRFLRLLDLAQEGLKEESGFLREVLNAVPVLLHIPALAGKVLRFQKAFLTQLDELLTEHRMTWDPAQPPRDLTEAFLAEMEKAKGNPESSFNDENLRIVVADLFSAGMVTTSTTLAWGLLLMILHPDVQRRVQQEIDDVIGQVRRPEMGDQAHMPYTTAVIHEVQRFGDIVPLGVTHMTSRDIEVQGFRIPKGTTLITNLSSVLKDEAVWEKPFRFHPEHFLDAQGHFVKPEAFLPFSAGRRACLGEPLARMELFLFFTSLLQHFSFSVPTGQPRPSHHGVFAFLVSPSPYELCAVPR

[11] = target: CYP3A4 (Homo sapiens, UniProt P08684); test: Cytochrome P450 inhibition; format: in vitro ADME; details: up to 10 μM of 3a
Chain of CYP3A4 (P08684 whole entry): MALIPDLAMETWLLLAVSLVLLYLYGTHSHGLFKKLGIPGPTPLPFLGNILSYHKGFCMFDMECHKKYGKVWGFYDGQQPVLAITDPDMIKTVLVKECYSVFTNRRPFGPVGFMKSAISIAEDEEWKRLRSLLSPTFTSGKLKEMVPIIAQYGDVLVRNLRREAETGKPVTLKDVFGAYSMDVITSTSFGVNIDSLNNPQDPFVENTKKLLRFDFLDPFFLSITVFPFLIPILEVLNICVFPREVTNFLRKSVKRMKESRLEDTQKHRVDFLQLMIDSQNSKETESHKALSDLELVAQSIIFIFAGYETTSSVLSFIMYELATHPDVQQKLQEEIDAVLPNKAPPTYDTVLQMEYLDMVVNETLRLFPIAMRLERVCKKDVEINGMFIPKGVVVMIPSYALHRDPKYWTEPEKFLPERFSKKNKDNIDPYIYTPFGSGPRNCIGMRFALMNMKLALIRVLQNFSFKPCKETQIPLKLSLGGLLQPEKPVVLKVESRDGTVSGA

[12] = Human liver microsomal stability; format: in vitro ADME; details: 60 min, 1 and 10 μM
[13] = Mouse liver microsomal stability; format: in vitro ADME; details: 60 min, 1 and 10 μM
[14] = Aqueous solubility, HPLC-based method; format: physicochemical
[15] = primed substrate 20 μm, 10 μm ATP, tested at Reaction Biology Inc.

Chain of human GSK-3β (P49841 whole entry): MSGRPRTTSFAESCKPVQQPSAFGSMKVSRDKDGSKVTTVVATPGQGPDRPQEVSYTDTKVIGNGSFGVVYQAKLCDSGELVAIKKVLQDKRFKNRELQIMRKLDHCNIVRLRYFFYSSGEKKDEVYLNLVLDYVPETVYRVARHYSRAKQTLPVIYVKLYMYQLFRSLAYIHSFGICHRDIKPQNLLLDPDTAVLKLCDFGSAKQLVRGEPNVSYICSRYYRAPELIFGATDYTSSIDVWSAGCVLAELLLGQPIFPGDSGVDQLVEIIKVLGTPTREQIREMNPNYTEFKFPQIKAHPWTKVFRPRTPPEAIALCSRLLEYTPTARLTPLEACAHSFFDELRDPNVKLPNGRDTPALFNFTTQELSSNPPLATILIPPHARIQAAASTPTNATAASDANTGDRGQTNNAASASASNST

SMILES: O=C1NC(=O)C(c2cn(C3CCNCC3)c3ccccc23)=C1c1coc2ccccc12 [Compound 3a, 3-Benzofuran-3-yl-4-(1-piperidin-4-yl-1H-indol-3-yl)-pyrrole-2,5-dione]
- IC50 [1]: 67 ± 6 nM
- kinase selectivity [2]: reasonably selective amongst other kinases with the exception of PKA and PKC-b2
- activity in the Amph/CDP assay ([3]; 3 mgkg^−1 i.p., 5 min pretreatment): not active
- baseline locomotor activity ([3]; doses higher than 10 mgkg^−1): reductions in baseline locomotor activity
- prepulse inhibition (PPI) ([4]; 10 mgkg^−1 i.p.): not active
- prepulse inhibition (PPI) ([4]; 25 mgkg^−1 i.p.): enhanced PPI
- locomotor hyperactivity in response to novelty (beam breaks) [5]: attenuation of the locomotor hyperactivity
- CYP1A2 inhibition [6]: ≤ 30%
- CYP2B6 inhibition [7]: ≤ 30%
- CYP2C9 inhibition [8]: ≤ 30%
- CYP2C19 inhibition [9]: ≤ 30%
- CYP2D6 inhibition [10]: ≤ 30%
- CYP3A4 inhibition [11]: ≤ 30%
- compound remained after incubation with liver microsomes [12]: more than 83%
- compound remained after incubation with liver microsomes [13]: more than 83%
- aqueous solubility [14]: 196 mgL^−1

SMILES: CN1CCC(n2cc(C3=C(c4coc5ccccc45)C(=O)NC3=O)c3ccccc32)CC1 [Compound 3h, 3-Benzofuran-3-yl-4-[1-(1-methyl-piperidin-4-yl)-1H-indol-3-yl]-pyrrole-2,5-dione]
- IC50 [1]: 155 ± 2 nM

SMILES: O=C1NC(=O)C(c2cn(C3CCN(Cc4ccccn4)CC3)c3ccccc23)=C1c1coc2ccccc12 [Compound 3i, 3-Benzofuran-3-yl-4-[1-(1-pyridin-2-ylmethyl-piperidin-4-yl)-1H-indol-3-yl]-pyrrole-2,5-dione]
- IC50 [1]: 110 ± 4 nM

SMILES: O=C1NC(=O)C(c2cn(C3CCN(Cc4ccncc4)CC3)c3ccccc23)=C1c1coc2ccccc12 [Compound 3j, 3-Benzofuran-3-yl-4-[1-(1-pyridin-4-ylmethyl-piperidin-4-yl)-1H-indol-3-yl]-pyrrole-2,5-dione]
- IC50 [1]: 65 ± 4 nM

SMILES: NCC(=O)N1CCC(n2cc(C3=C(c4coc5ccccc45)C(=O)NC3=O)c3ccccc32)CC1 [Compound 3p, 3-{1-[1-(2-Amino-acetyl)-piperidin-4-yl]-1H-indol-3-yl}-4-benzofuran-3-yl-pyrrole-2,5-dione]
- IC50 [1]: 55 ± 2 nM

SMILES: O=C1NC(=O)C(c2cn(C3CCN(C(=O)c4ccccn4)CC3)c3ccccc23)=C1c1coc2ccccc12 [Compound 3l, 3-Benzofuran-3-yl-4-{1-[1-(pyridine-2-carbonyl)-piperidin-4-yl]-1H-indol-3-yl}-pyrrole-2,5-dione]
- IC50 [1]: 6 ± 1 nM

SMILES: O=C1NC(=O)C(c2cn(C3CCN(C(=O)c4ccncc4)CC3)c3ccccc23)=C1c1coc2ccccc12 [Compound 3n, 3-Benzofuran-3-yl-4-{1-[1-(pyridine-4-carbonyl)-piperidin-4-yl]-1H-indol-3-yl}-pyrrole-2,5-dione]
- IC50 [1]: 4 ± 1 nM

SMILES: O=C1NC(=O)C(c2cn(C3CCN(C(=O)c4cnccn4)CC3)c3ccccc23)=C1c1coc2ccccc12 [Compound 3o, 3-Benzofuran-3-yl-4-{1-[1-(pyrazine-2-carbonyl)-piperidin-4-yl]-1H-indol-3-yl}-pyrrole-2,5-dione]
- IC50 [1]: 4 ± 1 nM

SMILES: O=C1NC(=O)C(c2cn(C3CCN(C(=O)N4CCOCC4)CC3)c3ccccc23)=C1c1coc2ccccc12 [Compound 3k, 3-Benzofuran-3-yl-4-{1-[1-(morpholine-4-carbonyl)-piperidin-4-yl]-1H-indol-3-yl}-pyrrole-2,5-dione]
- IC50 [1]: 10 ± 2 nM

SMILES: O=C1NC(=O)C(c2cn(C3CCN(C(=O)c4cccnc4)CC3)c3ccccc23)=C1c1coc2ccccc12 [Compound 3m, 3-Benzofuran-3-yl-4-{1-[1-(pyridine-3-carbonyl)-piperidin-4-yl]-1H-indol-3-yl}-pyrrole-2,5-dione]
- IC50 [1]: 8 ± 2 nM

SMILES: Cc1nonc1C(=O)N1CCC(n2cc(C3=C(c4coc5ccccc45)C(=O)NC3=O)c3ccccc32)CC1 [Compound 3q, 3-Benzofuran-3-yl-4-{1-[1-(4-methyl-furazan-3-carbonyl)-piperidin-4-yl]-1H-indol-3-yl}-pyrrole-2,5-dione]
- IC50 [1]: 25 ± 2 nM

Next, values leading:

- IC50 [1, 15]: 30 ± 4 nM
SMILES: O=C1NC(=O)C(c2cn(C3CCNCC3)c3ccc(F)cc23)=C1c1coc2ccccc12 [Compound 3d, 3-Benzofuran-3-yl-4-(5-fluoro-1-piperidin-4-yl-1H-indol-3-yl)-pyr-role-2,5-dione]

- IC50 [1, 15]: 684 ± 17 nM
SMILES: O=C1NC(=O)C(c2cn(C3CCNCC3)c3ccc(Br)cc23)=C1c1coc2ccccc12 [3 f, 3-Benzofuran-3-yl-4-(5-bromo-1-piperidin-4-yl-1H-indol-3-yl)-pyr-role-2,5-dione]

- IC50 [1, 15]: 272 ± 27 nM
SMILES: O=C1NC(=O)C(c2cn(C3CCNCC3)c3ccc(Cl)cc23)=C1c1coc2ccccc12 [Compound 3e, 3-Benzofuran-3-yl-4-(5-chloro-1-piperidin-4-yl-1H-indol-3-yl)-pyr-role-2,5-dione]

- IC50 [1]: 134 ± 5 nM
SMILES: COc1cccc2c(C3=C(c4cn(C5CCNCC5)c5ccccc45)C(=O)NC3=O)coc12 [Compound 3c, 3-(7-Methoxy-benzofuran-3-yl)-4-(1-piperidin-4-yl-1H-indol-3-yl)-pyrrole-2,5-dione]

- IC50 [1]: 28 ± 4 nM
SMILES: COc1cccc2c(C3=C(c4cn(C5CCNCC5)c5ccc(F)cc45)C(=O)NC3=O)coc12 [Compound 3g, 3-(5-Fluoro-1-piperidin-4-yl-1H-indol-3-yl)-4-(7-methoxy-benzo-furan-3-yl)-pyrrole-2,5-dione]

- IC50 [1]: 629 ± 32 nM
SMILES: COc1ccc2c(C3=C(c4cn(C5CCNCC5)c5ccccc45)C(=O)NC3=O)coc2c1 [Compound 3b, 3-(6-Methoxy-benzofuran-3-yl)-4-(1-piperidin-4-yl-1H-indol-3-yl)-pyrrole-2,5-dione]
